The values that follow come from paper PMC4889517 (Nanomedicine : nanotechnology, biology, and medicine, 2016).

“Also recorded” adds a separate entry of the source.

In one data set the test system is MDA-231. Kind of data set: MTT staining cytotoxicity, MDA-231. The data set is classed as cell-based, human. The conditions noted are these: read-out: IC50 (MTT).
Data set [1] is described as follows: Body weight of tumor bearing mice. The class given is in vivo, athymic nude mice. The conditions noted are these: 5 mg/kg i.p., 2 days/week, after 25 days. The gist of the method: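 Athymic nude mice carried SC PC-3 xenografts and were dosed i.p. twice weekly from day 7. Groups were free or liposomal test compound at 5 mg/kg, DMSO, or empty liposomes. Body weight was recorded on day 25 after implantation, which was day 18 of treatment. Mean ± SEM.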

The test system of data set [2] is PC-3 cell tumor xenografts. Kind of data set: TUNEL assay of apoptosis in tumor xenograft sections. The conditions noted are these: 5 mg/kg i.p., 2 days/week, day 25. The class given is in vivo, athymic nude mice. An outline of the steps: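 PC-3 xenografts were collected on day 25, after 18 days of i.p. dosing twice weekly at 5 mg/kg, with DMSO and empty liposome controls. Frozen sections were fixed in 2% paraformaldehyde (4°C, 30 min) and permeabilized in ethanol:acetic acid 2:1. They were labeled with fluorescein-12-dUTP by terminal deoxynucleotidyl transferase and counterstained with DAPI. TUNEL-positive cells were counted by fluorescence microscopy (n = 4).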

In a further data set the test system is DU-145 cells. In words: MTT staining cytotoxicity, DU-145. The data set is classed as cell-based, human. An outline of the steps:
(§1)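 Cells were seeded at 5 × 10⁴ cells/ml (DU-145 in EMEM, LNCaP in RPMI, 10% FBS) and allowed to attach for 24 h. Free test compound was given at 1.56–50 μM, with DMSO and empty liposome controls, for 24, 48 or 72 h. MTT (0.25 mg/ml final) was added for 2 h at 37°C, formazan dissolved in DMSO, and absorbance read at 590 nm. IC50 came from the concentration-effect curve. Triplicates, n = 3.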

In another data set the test system is PC-3 cells. Kind of data set: Annexin V and PI staining by flow cytometry. The class given is cell-based, human. The conditions noted are these: PC-3, 48 hr; free IPA-3 20-30 μM. An outline of the steps: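 PC-3 cells (F12K, 10% FBS, 37°C, 5% CO₂) were grown 24 h, then exposed to free test compound, liposomal test compound or empty liposomes. After treatment they were PBS-washed twice and stained for 10 min with annexin V-FITC and PI in HEPES binding buffer (140 mM NaCl, 1.8 mM CaCl2, pH 7.4). Cells were washed three times, scraped off, and 10,000 events counted by flow cytometry. Mean ± SEM of percent stained cells.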

The conditions of data set [3]: free form, rapid metabolism ref 10; cited from earlier work.
The subject of data set [4] is human prostate cancer PC-3, LNCaP and DU-145 cells. Kind of data set: MTT staining cytotoxicity in prostate cancer cell lines. The class given is cell-based. Particulars: concentrations of 5-30 μM; 24, 48, 72 hrs.
The test system of data set [5] is PC-3 cell tumor xenografts. In words: In vivo prostate tumor xenograft growth. Also noted: species or system athymic nude mice. Particulars: 5 mg/kg i.p., 2 days/week from day 7 to day 25. An outline of the steps:
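Male athymic nude mice, 6-8 weeks old (n = 5-6), received 3 million PC-3 cells in sterile saline SC. From day 7, dosing was i.p. twice weekly: free or sterically stabilized liposomal test compound at 5 mg/kg, with DMSO or empty liposome controls. Calipers were used on days 7, 14, 21 and 25, with volume = ½[length × width²]. Tumors were excised and weighed on day 25.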

The test system of a further data set is LNCaP cells. Kind of data set: MTT staining cytotoxicity, LNCaP. The class given is cell-based, human. The conditions noted are these: read-out: IC50 (MTT). The gist of the method: as §1
A further data set deals with MCF-7. In words: MTT staining cytotoxicity, MCF-7. The conditions noted are these: read-out: IC50 (MTT). The data set is classed as cell-based, human.
For a further data set, the system named is prostate tumor xenograft. The conditions noted are these: daily administration ref 8; cited from earlier work.

For orientation: IC50 means the concentration that gives 50% inhibition. As to `Oc1ccc2ccccc2c1SSc1c(O)ccc2ccccc12` [IPA-3], the IC50 with MDA-231 is 8 µM; in the data set with DU-145 cells (read-out: IC50 (MTT), DU-145), roughly 32 µM; in the data set on LNCaP cells, 10 µM; in the data set on MCF-7 it was 25 µM. In addition, the “effect on body weight of mice” value in [1] is “no significant effect”. Moreover, the “number of apoptotic (TUNEL positive) cells per field compared to control groups” value in data set [2] is given as “significant increases”. The “susceptibility to toxicity (MTT staining)” value in the data set with DU-145 cells (DU-145 compared to PC-3 and LNCaP cells) is on record as “less susceptible”. Moreover, in the data set with PC-3 cells, the “percent cells staining positive for annexin V alone” value is “significantly increased”. In addition, the “percent cells staining positive for both annexin V and PI” value in the data set on PC-3 cells was “significantly increased”. Further, the half-life in vivo result in data set [3] is given as “very short”. Besides, the “effect on MTT staining” value in data set [4] was “concentration- and time-dependent decreases in MTT staining”. The “PC-3 cell tumor xenograft growth” value in data set [5] is “ineffective; also recorded: did not have a significant effect”. The “prostate tumor xenograft growth” value with prostate tumor xenograft is “reduced”.
